# Bridge positions count the residues as written; N and C are the ends. Square brackets hold non-standard residues; d marks the D form. Peptide text beside a SMILES is read from it. * marks the point of attachment. ξ: configuration not given here. Octanoyl(7-Me) = CC(C)CCCCCC(=O)*; Palmitoyl = CCCCCCCCCCCCCCCC(=O)*; Hexanoyl(4ξ-Me) = CCC(C)CCC(=O)*; dOrn = NCCC[C@@H](N)C(=O)O; Octanoyl = CCCCCCCC(=O)*; Orn = NCCC[C@H](N)C(=O)O
# Legend:
# [1] = system: Staphylococcus aureus; assay: Antibacterial activity against Staphylococcus aureus USA300 assessed as inhibition of bacterial growth incubated for 18 hrs by CLSI protocol based method; type: functional
# Outline: (§1)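 Single colonies from blood agar (16 h, 37 °C) grown in TSB at 37 °C, 220 rpm to OD600 ~0.5, then diluted in MHB to 2×10^5 CFU/mL. Mixed with serial MHB dilutions of DMSO stocks in polypropylene plates, sealed, and incubated 18 h at 37 °C, 600 rpm. MIC was taken as the lowest concentration with no visible growth; three technical replicates.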
# [2] = system: Klebsiella pneumoniae; assay: Antibacterial activity against Klebsiella pneumoniae ATCC 13883 assessed as inhibition of bacterial growth incubated for 18 hrs by CLSI protocol based method; type: functional; outline: as §1
# [3] = system: Escherichia coli; assay: Antibacterial activity against Escherichia coli ATCC 25922 assessed as inhibition of bacterial growth incubated for 18 hrs by CLSI protocol based method; type: functional
# Outline: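 Broth microdilution MIC. Strain streaked from glycerol stock on sheep blood agar (16 h, 37 °C); a colony was grown in TSB at 37 °C, 220 rpm, to OD600 about 0.5. Cells were diluted in MHB to 2×10^5 CFU/mL and added 1:1 to serial dilutions in MHB in polypropylene plates.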
# [4] = system: Acinetobacter baumannii; assay: Antibacterial activity against Acinetobacter baumannii ATCC 17961 assessed as inhibition of bacterial growth incubated for 18 hrs by CLSI protocol based method; type: functional; outline: as §1
# [5] = system: Escherichia coli; assay: Antibacterial activity against colistin-resistant Escherichia coli ATCC 25922 carrying MCR-1 gene assessed as inhibition of bacterial growth incubated for 18 hrs by CLSI protocol based method; type: functional
# Outline: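 Broth microdilution MIC. MCR-1 strain grown from glycerol stock in TSB with kanamycin (16 h, 37 °C, 220 rpm), diluted 100-fold in the same medium and grown to OD600 about 0.5. Cells were diluted in MHB to 2×10^5 CFU/mL and added 1:1 to serial dilutions in MHB. Incubated 18 h, 37 °C, 600 rpm; visual lowest no-growth concentration; three technical replicates.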
# [6] = system: Pseudomonas aeruginosa; assay: Antibacterial activity against Pseudomonas aeruginosa PAO1 assessed as inhibition of bacterial growth incubated for 18 hrs by CLSI protocol based method; type: functional; outline: as §1
# [7] = system: Erythrocyte; assay: Hemolytic activity in sheep red blood cell assessed as hemolysis at 64 ug/ml incubated for 1 hrs relative to control; type: toxicity, cell-based, Ovis aries; settings: at 64 µg/mL
# Outline: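 Defibrinated sheep erythrocytes were washed five times in PBS with 0.002% Tween20 and normalized so the positive control read 2.5–3.0 at 415 nm. Cells were mixed with peptide at 64 µg/mL and held 1 h at 37 °C, shaking 500 rpm, then centrifuged. Supernatant A415 was background-corrected against buffer and expressed as % of 0.1% Triton X-100. Run in triplicate.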
compound,measurement,setting,value
CCCCCCCC(=O)N[C@H](CC(N)=O)C(=O)N[C@H](Cc1ccc(O)cc1)C(=O)N[C@H](Cc1c[nH]c2ccccc12)C(=O)N[C@H](CCCN)C(=O)N[C@@H](CCCN)C(=O)NCC(=O)N[C@H](CCCN)C(=O)N[C@@H](Cc1c[nH]c2ccccc12)C(=O)N[C@@H]1C(=O)N[C@@H]([C@@H](C)CC)C(=O)NCC(=O)N[C@@H](CO)C(=O)O[C@@H]1C (Octanoyl-[dN][dY][dW][dOrn][Orn]G[dOrn]WTIGS; ester 9-C),MIC,[1],> 32 µg/mL
same,MIC,[2],16 µg/mL
same,MIC,[3],16 µg/mL
same,MIC,[4],16 µg/mL
same,MIC,[5],16 µg/mL
same,MIC,[6],8 µg/mL
CCCCCCCC(=O)N[C@H](CO)C(=O)N[C@H](Cc1ccc(O)cc1)C(=O)N[C@H](Cc1c[nH]c2ccccc12)C(=O)N[C@H](CCCN)C(=O)N[C@@H](CCCN)C(=O)NCC(=O)N[C@H](CCCN)C(=O)N[C@@H](Cc1c[nH]c2ccccc12)C(=O)N[C@@H]1C(=O)N[C@@H]([C@@H](C)CC)C(=O)N[C@@H](CC(N)=O)C(=O)NCC(=O)NCC(=O)O[C@@H]1C (Octanoyl-[dS][dY][dW][dOrn][Orn]G[dOrn]WTINGG; ester 9-C),MIC,[1],> 32 µg/mL
same,MIC,[2],2 µg/mL
same,MIC,[3],2 µg/mL
same,MIC,[4],4 µg/mL
same,MIC,[5],2 µg/mL
same,MIC,[6],2 µg/mL
CCCCCCCCCCCCCCCC(=O)N[C@H](CO)C(=O)N[C@H](Cc1ccc(O)cc1)C(=O)N[C@H](Cc1c[nH]c2ccccc12)C(=O)N[C@H](CCCN)C(=O)N[C@@H](CCCN)C(=O)NCC(=O)N[C@H](CCCN)C(=O)N[C@@H](Cc1c[nH]c2ccccc12)C(=O)N[C@@H]1C(=O)N[C@@H]([C@@H](C)CC)C(=O)N[C@@H](CC(N)=O)C(=O)NCC(=O)NCC(=O)O[C@@H]1C (Palmitoyl-[dS][dY][dW][dOrn][Orn]G[dOrn]WTINGG; ester 9-C),MIC,[1],32 µg/mL
same,MIC,[2],> 32 µg/mL
same,MIC,[3],32 µg/mL
same,MIC,[4],4 µg/mL
same,MIC,[5],32 µg/mL
same,MIC,[6],32 µg/mL
CCC(C)CCC(=O)N[C@H](CC(N)=O)C(=O)N[C@H](Cc1ccc(O)cc1)C(=O)N[C@H](Cc1c[nH]c2ccccc12)C(=O)N[C@H](CCCN)C(=O)N[C@@H](CCCN)C(=O)NCC(=O)N[C@H](CCCN)C(=O)N[C@@H](Cc1c[nH]c2ccccc12)C(=O)N[C@@H]1C(=O)N[C@@H]([C@@H](C)CC)C(=O)NCC(=O)N[C@@H](CO)C(=O)O[C@@H]1C (some centres not stated) ({Hexanoyl(4ξ-Me)}-[dN][dY][dW][dOrn][Orn]G[dOrn]WTIGS; ester 9-C),MIC,[1],> 32 µg/mL
same,MIC,[2],2 µg/mL
same,MIC,[3],4 µg/mL
same,MIC,[4],4 µg/mL
same,MIC,[5],4 µg/mL
same,MIC,[6],8 µg/mL
CC[C@H](C)[C@@H]1NC(=O)[C@@H](NC(=O)[C@H](Cc2c[nH]c3ccccc23)NC(=O)[C@@H](CCCN)NC(=O)CNC(=O)[C@H](CCCN)NC(=O)[C@@H](CCCN)NC(=O)[C@@H](Cc2c[nH]c3ccccc23)NC(=O)[C@@H](Cc2ccc(O)cc2)NC(=O)[C@@H](CO)NC(=O)CCCCCC(C)C)[C@@H](C)OC(=O)CNC(=O)CNC(=O)[C@H](CC(N)=O)NC1=O ({Octanoyl(7-Me)}-[dS][dY][dW][dOrn][Orn]G[dOrn]WTINGG; ester 9-C),MIC,[1],> 32 µg/mL
same,MIC,[2],2 µg/mL
same,MIC,[3],2 µg/mL
same,MIC,[4],2 µg/mL
same,MIC,[5],2 µg/mL
same,MIC,[6],4 µg/mL
COLISTIN [listing 1 of 2 here],Activity,[7],< 0.1%
COLISTIN [listing 2 of 2 here],MIC,[1],> 32 µg/mL
same,MIC,[2],0.5 µg/mL
same,MIC,[3],0.5 µg/mL
same,MIC,[4],< 0.25 µg/mL
same,MIC,[5],8 µg/mL
same,MIC,[6],4 µg/mL

# From ChEMBL document CHEMBL5104225, “Synthesis and structure-activity relationship studies of N-terminal analogues of the lipopeptide antibiotics brevicidine and laterocidine” (RSC Med Chem, 2022)
